Data as given in ChEMBL document CHEMBL1139532, “Synthesis and monoamine transporter binding properties of 3alpha-(substituted phenyl)nortropane-2beta-carboxylic acid methyl esters. Norepinephrine transporter selective compounds” (J Med Chem, 2005).

Key:
[1] = target: Sodium-dependent dopamine transporter (Rattus norvegicus, UniProt P23977); assay: Inhibition of [3H]WIN-35428 binding to rat striatal dopamine transporter
[2] = target: T1, Norepinephrine transporter (Rattus norvegicus, UniProt Q9WTR4); assay: Displacement of [3H]nisoxetine from norepinephrine transporter (NET) of rat cerebral cortex; format: tissue-based
T1 sequence (Q9WTR4 whole entry): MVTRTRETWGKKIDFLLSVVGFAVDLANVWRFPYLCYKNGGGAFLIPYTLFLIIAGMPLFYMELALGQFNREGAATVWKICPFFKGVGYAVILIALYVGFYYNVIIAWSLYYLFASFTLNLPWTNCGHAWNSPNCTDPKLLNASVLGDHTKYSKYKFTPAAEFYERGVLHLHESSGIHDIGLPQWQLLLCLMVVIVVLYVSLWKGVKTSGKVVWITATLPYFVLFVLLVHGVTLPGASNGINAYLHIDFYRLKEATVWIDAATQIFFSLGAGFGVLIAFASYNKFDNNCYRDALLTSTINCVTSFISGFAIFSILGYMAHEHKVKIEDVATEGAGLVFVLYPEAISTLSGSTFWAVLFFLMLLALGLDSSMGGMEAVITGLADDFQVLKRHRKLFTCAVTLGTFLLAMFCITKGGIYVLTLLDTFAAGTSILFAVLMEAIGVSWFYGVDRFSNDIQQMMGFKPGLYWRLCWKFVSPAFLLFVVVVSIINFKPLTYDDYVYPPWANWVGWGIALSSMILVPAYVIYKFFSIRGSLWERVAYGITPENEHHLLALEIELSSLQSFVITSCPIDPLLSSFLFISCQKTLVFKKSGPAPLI
In short: (§1)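 Male Sprague-Dawley rat (200-250 g) cerebral cortex, 8 mg per tube, in 50 mM Tris, 120 mM NaCl, 5 mM KCl, pH 7.4 at 4 °C, with [3H]nisoxetine and 10 test concentrations. 1 µM desipramine defines nonspecific binding. GF/B filtration, ice-cold washes.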

[3] = target: T2, Sodium-dependent serotonin transporter (Rattus norvegicus, UniProt P31652); assay: Displacement of [3H]paroxetine from serotonin transporter (5-HT) of rat cerebral cortex; format: tissue-based
T2 sequence (P31652 whole entry): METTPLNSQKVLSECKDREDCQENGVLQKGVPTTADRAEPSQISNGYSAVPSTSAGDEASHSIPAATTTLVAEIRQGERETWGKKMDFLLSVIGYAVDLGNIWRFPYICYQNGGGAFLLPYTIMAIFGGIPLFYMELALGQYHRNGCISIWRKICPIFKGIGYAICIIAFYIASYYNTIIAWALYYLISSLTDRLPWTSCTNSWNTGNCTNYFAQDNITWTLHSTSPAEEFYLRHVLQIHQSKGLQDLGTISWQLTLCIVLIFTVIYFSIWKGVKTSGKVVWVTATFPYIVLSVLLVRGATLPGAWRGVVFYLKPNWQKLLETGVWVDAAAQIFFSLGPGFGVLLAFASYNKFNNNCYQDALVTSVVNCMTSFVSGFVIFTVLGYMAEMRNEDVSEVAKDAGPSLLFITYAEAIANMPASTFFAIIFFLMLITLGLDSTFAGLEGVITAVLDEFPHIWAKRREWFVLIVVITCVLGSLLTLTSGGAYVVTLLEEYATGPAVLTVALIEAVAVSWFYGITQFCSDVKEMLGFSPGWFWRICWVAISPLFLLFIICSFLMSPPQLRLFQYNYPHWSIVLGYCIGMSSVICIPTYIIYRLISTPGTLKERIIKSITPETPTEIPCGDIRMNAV
In short: (§2)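 Male Sprague-Dawley rat (200-250 g) brain tissue, 1.5 mg original wet weight, in 50 mM Tris, 120 mM NaCl, 5 mM KCl, pH 7.4, with 0.2 nM [3H]paroxetine and 10 test concentrations, 90 min at room temperature. 1 µM citalopram defines nonspecific binding. GF/B filtration.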

[4] = target: T1, Norepinephrine transporter; assay: Inhibition of [3H]nisoxetine binding to rat cerebral cortex norepinephrine transporter; format: tissue-based; in short: as §1
[5] = target: T2, Sodium-dependent serotonin transporter; assay: Inhibition of [3H]paroxetine binding to rat cortex serotonin transporter; in short: as §2

Chain of Sodium-dependent dopamine transporter (P23977 whole entry): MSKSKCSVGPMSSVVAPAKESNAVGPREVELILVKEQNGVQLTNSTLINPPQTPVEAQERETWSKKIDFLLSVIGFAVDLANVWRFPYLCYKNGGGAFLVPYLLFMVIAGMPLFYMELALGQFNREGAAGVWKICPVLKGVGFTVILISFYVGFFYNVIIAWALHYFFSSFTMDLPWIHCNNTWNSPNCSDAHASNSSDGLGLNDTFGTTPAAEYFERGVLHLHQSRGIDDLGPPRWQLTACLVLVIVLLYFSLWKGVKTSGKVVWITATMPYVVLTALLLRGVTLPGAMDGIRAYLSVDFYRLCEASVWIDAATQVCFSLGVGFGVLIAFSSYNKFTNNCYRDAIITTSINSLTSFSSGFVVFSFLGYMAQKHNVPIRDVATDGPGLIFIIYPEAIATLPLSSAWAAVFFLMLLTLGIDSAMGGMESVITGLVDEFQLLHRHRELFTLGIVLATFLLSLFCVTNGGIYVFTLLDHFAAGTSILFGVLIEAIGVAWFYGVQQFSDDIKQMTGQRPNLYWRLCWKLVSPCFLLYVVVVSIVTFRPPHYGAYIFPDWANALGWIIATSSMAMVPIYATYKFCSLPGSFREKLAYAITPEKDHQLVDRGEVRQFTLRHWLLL

Row | Compound | IC50 [1] [nM] | Ki [2] [nM] | Ki [3] [nM] | IC50 [4] [nM] | IC50 [5] [nM]
1 | COC(=O)C1C2CCC(CC1c1ccc(F)c(C)c1)N2 (centres undefined) | 9.38 | 2.12 | 17.1 | 4.23 | 69.8
2 | COC(=O)C1C(c2ccc(F)c(C)c2)CC2CCC1N2C (centres undefined) | 13.7 | 74 | 258 | 148 | 1160
3 | COC(=O)C1C2CCC(CC1c1cc(F)cc(F)c1)N2 (centres undefined) | 2.35 | 2.05 | 13.7 | 4.1 | 55.8
4 | COC(=O)C1C2CCC(CC1c1cccc(F)c1)N2 (centres undefined) | 2.36 | 4 | 26.8 | 9.7 | 110
5 | COC(=O)C1C(c2ccc(C)c(F)c2)CC2CCC1N2C (centres undefined) | 7.38 | 22.4 | 282 |  | 1150
6 | COC(=O)C1C2CCC(CC1c1ccc(C)c(F)c1)N2 (centres undefined) | 9 | 0.43 | 23.8 | 0.86 | 97.4
7 | COC(=O)C1C2CCC(CC1c1ccc(F)c(F)c1)N2 (centres undefined) | 5.61 | 2.6 | 55.3 | 6.3 | 226
